Reference: PubChem BioAssay
Records with an inconclusive call do not appear.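 The calls were made as follows, unless noted: active = RAM network inhibition above 8.4% in each of two replicates, 3 SD over the compound average; inconclusive = above 8.4% inhibition in only one replicate; inactive = 8.4% inhibition or less in each replicate.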

Tests used:
[1] = S. cerevisiae growth inhibition in permissive medium (OD615), pilot counter-assay for S. cerevisiae lifespan shortening project, permissive growth control (AID 705;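 active = growth inhibition above 25% in both replicates, a cutoff set 3 SD above the mean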); settings: OD615, 24 h, at 10 µM, hits give high values
How it was run: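 assay system = Saccharomyces cerevisiae strain carrying genetically modified DeaD replicative-lifespan system | medium = SC raffinose/galactose permissive medium | dosing = 10 µM single dose, 0.25% DMSO | schedule = 24 h compound exposure at 30 °C after 4 h pre-growth | measured by = OD at 615 nm | read-out basis = growth inhibition from lowered OD615 after 24 h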

[2] = S. cerevisiae growth inhibition in restrictive medium, OD615, pilot screen, restrictive growth control, yeast lifespan reduction project (AID 706;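 active = growth inhibition above a set limit, 3 SD over mean compound inhibition, in both replicates, cut at about 43% in these data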;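 also: modified DeaD lifespan yeast strain shifted to restrictive glucose medium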); settings: OD615, 48 h, at 10 µM, hits give high values
How it was run: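 Buffer or medium: CSMM-D glucose medium. Material: genetically modified Saccharomyces cerevisiae, DeaD replicative lifespan assay strain. Times: 48 h compound exposure at 30 °C. Measured by: optical density at 615 nm.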

[3] = doxorubicin toxicity protection in MRP-1 cells – H69AR cells, CellTiter-Glo, duplicate, MRP-1 activator project, pilot screen (AID 807;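 active = viability increase at or above a cutoff of the median across tested compounds plus 3 SD, cut at about 8.5% in these data, passing the limit was not always enough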;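 also: compound pretreatment 18-22 h then 72 h combined with doxorubicin; 0% = doxorubicin alone and 100% = vehicle without doxorubicin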); settings: H69AR viability with doxorubicin, CellTiter-Glo luminescence; at 10 µM; hits give high values
[4] = viability of HCT116 without oncogenic beta-catenin – human colon tumor cells, pilot screen (AID 823;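 active = cell viability at or below a set limit in both duplicate runs, the limit being the all-compound median minus 4 SD, cut at about 23% in these data, passing the limit was not always enough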;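 also: 0% = wells killed by 20 µM Hyamine and 100% = untreated DMSO cell wells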); settings: HCT116 beta-catenin knockout viability, CellTiter-Glo, 60 h; at 10 µM; hits give low values
[5] = viability of PTEN-null HCT116 cells – cell-based, HCT116 clonal line, CellTiter-Glo, pilot screen (AID 824;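 active = viability at or below 27.92% in each of two runs, the all-compound median minus 4 SD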;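 also: 0% = 20 µM Hyamine control and 100% = vehicle cell control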); settings: HCT116 PTEN-deleted viability, 60 h, at 10 µM, hits give low values
[6] = RAM pathway blockade in budding yeast – dse1pr::URA3 reporter, 5-FOA selection, pilot screen (AID 869;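 active = inhibition over a set limit, the all-compound mean plus 3 SD, in both replicate runs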;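 also: 0% = DMSO wells with no growth and 100% = 10 µM 1-NA-PP1 with full growth; RAM network block rescues cells from 5-FOA so hits raise OD615 growth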); settings: S. cerevisiae dse1pr::URA3 5-FOA growth, OD615, 2 d; at 10 µM; hits give high values; strain carries analog-sensitive mutant Cbk1 kinase
[7] = RAM signaling pathway blockade in yeast – S. cerevisiae, Pdr1DBD-CYC8 efflux-inhibited sensitized strain, primary screen (AID 1298);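 also: 0% = DMSO untreated cells without growth and 100% = 10 µM 1-NA-PP1 full growth; higher means more yeast growth rescued from 5-FOA killing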; settings: S. cerevisiae cbk1-as DSE1-URA3 strain, 5-FOA growth OD615, 2 d; at 50 µM; hits give high values

Cc1ccccc1NC(=O)CSC(N)=O
inactive: growth inhibition [1] -1.39% | growth inhibition [2] 14.1% | viability increase [3] -4.63% | viability [4] 89.4% | viability [5] 91% | inhibition [6] 0.48% | RAM network inhibition [7] 8.45%

CCCCCCN1C(=O)C(O)=C(C(C)=O)C1c1ccc(Cl)cc1 (stereo unspecified)
inactive: growth inhibition [1] -6.47% | growth inhibition [2] 7.25% | viability increase [3] 0.3% | viability [4] 106% | viability [5] 100% | inhibition [6] -0.245% | RAM network inhibition [7] 8.31%

c1ccc(-c2ccccc2-n2cnnn2)cc1
inactive: growth inhibition [1] 4.66% | growth inhibition [2] 3.99% | viability increase [3] -0.54% | viability [4] 97.3% | viability [5] 95.3% | inhibition [6] 1.77% | RAM network inhibition [7] 0.51%

N#CC1=C(N)Oc2n[nH]c(-c3ccccc3)c2C1c1cccc(OC(=O)N2CCOCC2)c1 (stereo unspecified)
inactive: growth inhibition [1] -12.4% | growth inhibition [2] 2.86% | viability increase [3] -2.68% | viability [4] 97.6% | viability [5] 104% | inhibition [6] 2.34% | RAM network inhibition [7] 5.62%

CC(=O)N(CCCc1ccc(C(C)(C)C)cc1)CCCN(C)C
inactive: growth inhibition [1] -2.64% | growth inhibition [2] -12.6% | viability increase [3] -5.16% | viability [4] 70.6% | viability [5] 76.2% | inhibition [6] 0.59% | RAM network inhibition [7] 1.48%

COc1cc(NC(=O)c2cc3ccccc3o2)c(OC)cc1Cl
inactive: growth inhibition [1] -7.12% | growth inhibition [2] -6.08% | viability increase [3] -4.12% | viability [4] 80.7% | viability [5] 73.6% | inhibition [6] 3.16% | RAM network inhibition [7] 9.24%

Cc1sc2ncnc(SCC(=O)c3cccs3)c2c1C
inactive: growth inhibition [1] 6.02% | growth inhibition [2] 10.6% | viability increase [3] -1.23% | viability [4] 100% | viability [5] 94.3% | inhibition [6] 0.73% | RAM network inhibition [7] 3.92%

Cc1onc(-c2ccccc2)c1C(=O)Nc1cccc(C#N)c1
inactive: growth inhibition [1] -20.3% | growth inhibition [2] -6.79% | viability increase [3] -2.52% | viability [4] 96.5% | viability [5] 88.5% | inhibition [6] 2.92% | RAM network inhibition [7] 4.56%

CSc1oc(-c2ccc(F)cc2)nc1S(=O)(=O)c1ccc(F)cc1
inactive: growth inhibition [1] -2.23% | growth inhibition [2] -6.25% | viability increase [3] -1.96% | viability [4] 85.1% | viability [5] 79.6% | inhibition [6] 1.59% | RAM network inhibition [7] 4.1%

CCc1cccc(C)c1NC(=O)C1CCCO1 (stereo unspecified)
inactive: growth inhibition [1] -5.15% | growth inhibition [2] -1.12% | viability increase [3] -3.29% | viability [4] 87.3% | viability [5] 88.1% | inhibition [6] 0.695% | RAM network inhibition [7] 3.57%

O=C(NCc1cccnc1)NC1(c2ccccc2)CC1
inactive: growth inhibition [1] -2.17% | growth inhibition [2] -17.7% | viability increase [3] 0.15% | viability [4] 106% | viability [5] 100% | inhibition [6] 0.49% | RAM network inhibition [7] 0.4%

Cc1cccc(-n2ncc3c(N(C)Cc4ccccc4)ncnc32)c1
inactive: growth inhibition [1] -2.16% | growth inhibition [2] -0.895% | viability increase [3] 5.35% | viability [4] 109% | viability [5] 88.7% | inhibition [6] 0.7% | RAM network inhibition [7] 4.33%

COc1cc(OC)c(NC(=O)c2ccc(Br)o2)cc1Cl
inactive: growth inhibition [1] -8.78% | growth inhibition [2] 7.46% | viability increase [3] -7.05% | viability [4] 69.8% | viability [5] 70.6% | inhibition [6] 1.47% | RAM network inhibition [7] 10.5%

Cn1c(SCC(=O)N2CCCCCC2)nc2c([nH]c3ccccc32)c1=O
inactive: growth inhibition [1] -14.3% | growth inhibition [2] -27.8% | viability increase [3] -5.85% | viability [4] 89% | viability [5] 86.7% | inhibition [6] 3.46% | RAM network inhibition [7] 8.37%

O=C1N/C(=N/c2ccccn2)SC1Cc1ccccc1 (stereo unspecified)
inactive: growth inhibition [1] 0.405% | growth inhibition [2] 1.97% | viability increase [3] 0.48% | viability [4] 102% | viability [5] 93.6% | inhibition [6] 3.98% | RAM network inhibition [7] 6.35%

Cc1ccc(CC(CC(=O)O)C(=O)NC2CCCCC2)cc1 (stereo unspecified)
inactive: growth inhibition [1] -8.33% | growth inhibition [2] -0.295% | viability increase [3] -0.76% | viability [4] 101% | viability [5] 99.2% | inhibition [6] 2.5% | RAM network inhibition [7] 3.83%

Cc1nn(-c2cccc(C(F)(F)F)c2)c(Cl)c1/C=N/n1cnnc1
inactive: growth inhibition [1] -2.49% | growth inhibition [2] 17% | viability increase [3] -6.44% | viability [4] 87.7% | viability [5] 85.7% | inhibition [6] -0.18% | RAM network inhibition [7] 1.77%

Cc1ccc(NC(=O)c2cc(NC(=O)C3CC=CCC3C(=O)O)ccc2N2CCOCC2)cc1 (stereo unspecified)
inactive: growth inhibition [1] -11.6% | growth inhibition [2] -5.87% | viability increase [3] -3.64% | viability [4] 97.3% | viability [5] 95.1% | inhibition [6] 1.23% | RAM network inhibition [7] 2.82%
